Here are results for 52 compounds from ChEMBL document CHEMBL1125715, “Novel 5-HT3 antagonists. Indole oxadiazoles” (J Med Chem, 1991).

The IC50 is the concentration that gives 50% inhibition. Read a high IC50 as weaker potency. By pKa is commonly meant the pH at which an ionisable group is half protonated. Read a low pKa as a stronger acid or weaker base.

The target in one series is T1, Serotonin 3 (5-HT3) receptor (Rattus norvegicus, UniProt P35563+Q9JJ16).
T1 sequence (P35563 whole entry): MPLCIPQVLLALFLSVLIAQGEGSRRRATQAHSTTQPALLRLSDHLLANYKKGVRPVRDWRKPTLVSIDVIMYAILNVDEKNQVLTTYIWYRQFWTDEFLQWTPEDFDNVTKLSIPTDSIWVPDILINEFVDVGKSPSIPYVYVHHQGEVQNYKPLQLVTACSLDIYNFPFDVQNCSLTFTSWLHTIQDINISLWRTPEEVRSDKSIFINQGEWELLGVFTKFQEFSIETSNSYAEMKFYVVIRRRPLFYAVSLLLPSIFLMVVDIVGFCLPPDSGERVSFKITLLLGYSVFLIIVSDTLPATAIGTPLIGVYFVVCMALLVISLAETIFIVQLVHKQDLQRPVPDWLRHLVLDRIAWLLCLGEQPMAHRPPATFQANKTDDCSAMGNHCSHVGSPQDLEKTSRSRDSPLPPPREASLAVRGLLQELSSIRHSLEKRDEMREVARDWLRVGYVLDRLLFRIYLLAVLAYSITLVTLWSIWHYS
T1 sequence (Q9JJ16 whole entry): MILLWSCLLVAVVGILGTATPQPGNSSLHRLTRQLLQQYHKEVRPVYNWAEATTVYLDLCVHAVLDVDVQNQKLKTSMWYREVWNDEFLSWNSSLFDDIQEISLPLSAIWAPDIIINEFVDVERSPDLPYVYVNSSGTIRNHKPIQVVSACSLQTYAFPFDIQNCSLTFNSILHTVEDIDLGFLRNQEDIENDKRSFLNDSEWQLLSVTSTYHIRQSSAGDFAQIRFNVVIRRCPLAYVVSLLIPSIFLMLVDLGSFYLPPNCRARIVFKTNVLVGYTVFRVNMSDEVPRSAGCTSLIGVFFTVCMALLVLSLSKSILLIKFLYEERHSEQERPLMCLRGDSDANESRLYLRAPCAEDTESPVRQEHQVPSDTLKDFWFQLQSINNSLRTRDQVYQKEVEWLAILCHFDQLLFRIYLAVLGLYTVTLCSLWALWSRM
Description: Compound was evaluated for the displacement of [3H]-Q-ICS 205-930 binding to 5-hydroxytryptamine 3 receptor in rat brain membranes. In kind it is cell membranes. Put shortly: (§1)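 Rat cortical membranes from male Sprague-Dawley rats (250-300 g): sucrose homogenization, differential centrifugation, washed in 2.5 mM Hepes, made fresh on the day. About 400 µg protein incubated on ice (4 °C, 15 min) with 0.5-0.7 nM [3H]Q-ICS 205-930 in 10 mM Hepes pH 7.1 containing pargyline and ascorbate. Nonspecific binding defined with 10 µM MDL 72222.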
Compound `Cc1[nH]c2ccc(O)cc2c1CCN` gave an IC50 of 646 nM.

Compound `CN1[C@@H]2CC[C@H]1C[C@@H](OC(=O)c1cc(Cl)cc(Cl)c1)C2` [BEMESETRON] showed an IC50 of 21.9 nM. This IC50 lies about 29-fold lower than the previous one.

A further series concerns the target T1, Serotonin 3 (5-HT3) receptor. The experiment in a line: Displacement of [3H]-Q-ICS 205-930 binding to 5-hydroxytryptamine 3 receptor recognition sites in rat brain membranes. Format: cell membranes. The method, boiled down: as §1
For orientation: In a radioligand displacement assay an active substance lowers the binding of a labelled ligand.
`Cn1cc(-c2noc(C34CCN(CC3)CC4)n2)c2ccccc21` showed an IC50 of 4.27 nM.

Compound `Oc1ccccc1-c1noc(C2CN3CCC2CC3)n1` (centres undefined) had an IC50 of 41.7 nM.

In turn, `CN1CCC(c2nc(-c3cn(C)c4ccccc34)no2)CC1` had an IC50 of 13.2 nM.

In turn, `Cn1cc(-c2noc(C3CC[N+](C)(C)CC3)n2)c2ccccc21` gave an IC50 of 35.5 nM.

For `Cc1ccc2c(c1)c(-c1noc(C3CN4CCC3CC4)n1)cn2C` (centres undefined), the IC50 is 331 nM.

As to `Cn1cc(-c2noc(CCN)n2)c2ccccc21`, the IC50 was 67.6 nM. Compared with the last compound, the IC50 is about 4.9-fold lower.

Consider `c1ccc2[nH]c(-c3noc(C4CN5CCC4CC5)n3)cc2c1` (centres undefined), for which the IC50 was 692 nM.

The compound `Cn1cc(-c2noc(C3CCC[N+](C)(C)C3)n2)c2ccccc21` (centres undefined) gave an IC50 of 34.7 nM.

For `c1ccc2c(-c3noc(C4CN5CCC4CC5)n3)cccc2c1` (centres undefined), the IC50 is 63.1 nM.

In the case of `CNCc1nc(-c2cn(C)c3ccccc23)no1`, the IC50 is 1000 nM.

For `CN(C)Cc1nc(-c2cn(C)c3ccccc23)no1`, the IC50 was 166 nM.

`Cn1cc(-c2noc(C3CN4CCC3CC4)n2)c2cc(F)ccc21` (centres undefined) showed an IC50 of 45.7 nM.

For the compound `Cn1cc(-c2noc(C3CN4CCC3CC4)n2)c2ccccc21` (centres undefined), the IC50 was 1.38 nM.

With `C=CCn1cc(-c2noc(C3CN4CCC3CC4)n2)c2ccccc21` (centres undefined), the IC50 was 21.9 nM.

Turning to `CN(C)CCCc1nc(-c2cn(C)c3ccccc23)no1`, the IC50 was 191 nM.

For `Cc1cccc2c(-c3noc(C4CN5CCC4CC5)n3)cn(C)c12` (centres undefined), the IC50 was 95.5 nM.

Turning to `c1ccc2c(-c3noc(C4CN5CCC4CC5)n3)[nH]nc2c1` (centres undefined), the IC50 is 17.8 nM.

In turn, `Cn1cc(-c2nc(C3CN4CCC3CC4)no2)c2ccccc21` (centres undefined) had an IC50 of 29.5 nM.

In turn, `CN1CCC=C(c2csc(-c3cn(C)c4ccccc34)n2)C1` showed an IC50 of 5890 nM.

Consider `Cn1c(-c2noc(C3CN4CCC3CC4)n2)cc2ccccc21` (centres undefined), for which the IC50 is 676 nM. This IC50 lies about 8.7-fold lower than the previous one.

`Cn1cc(-c2noc(C[N+](C)(C)C)n2)c2ccccc21` had an IC50 of 0.708 nM.

For the compound `Cn1cc(-c2noc(CN)n2)c2ccccc21`, the IC50 is 282 nM.

In turn, `Cn1cc(-c2noc(C3=CCCNC3)n2)c2ccccc21` gave a half-inhibitory concentration (IC50) of 468 nM. Against the preceding compound, the IC50 is about 1.7-fold higher.

The compound `CN1C2CCC1CC(c1nc(-c3cn(C)c4ccccc34)no1)C2` (centres undefined) gave an IC50 of 191 nM. Against the preceding compound, the IC50 is about 2.5-fold lower.

As for `Cn1cc(-c2noc(CCN3CCCCC3)n2)c2ccccc21`, the IC50 was 372 nM.

On to `Cn1cc(-c2noc(C3CC4CCN3CC4)n2)c2ccccc21` (centres undefined), for which the half-inhibitory concentration (IC50) was 129 nM.

In the case of `CN1CCCC(c2nc(-c3cn(C)c4ccccc34)no2)C1` (centres undefined), the IC50 is 12.9 nM.

In turn, `c1ccc2ncc(-c3noc(C4CN5CCC4CC5)n3)cc2c1` (centres undefined) showed an IC50 of 1510 nM.

As for `Oc1ccc(-c2noc(C3CN4CCC3CC4)n2)cc1` (centres undefined), the IC50 was 148 nM.

As to `c1ccc2cc(-c3noc(C4CN5CCC4CC5)n3)ccc2c1` (centres undefined), the IC50 is 1480 nM.

The compound `Cn1cc(-c2noc(CC3CN4CCC3CC4)n2)c2ccccc21` (centres undefined) had an IC50 of 55 nM.

`c1ccc(-c2noc(C3CN4CCC3CC4)n2)cc1` (centres undefined) showed an IC50 of 200 nM.

In turn, `CN1CC=C(c2nnc(-c3cn(C)c4ccccc34)o2)CC1` showed an IC50 of 501 nM.

As to `CNCCc1nc(-c2cn(C)c3ccccc23)no1`, the IC50 was 85.1 nM. Compared with the last compound, the IC50 is about 5.9-fold lower.

Compound `COc1cccc(-c2noc(C3CN4CCC3CC4)n2)c1` (centres undefined) gave an IC50 of 12.6 nM. Against the preceding compound, the IC50 is about 6.8-fold lower.

The compound `c1cncc(-c2noc(C3CN4CCC3CC4)n2)c1` (centres undefined) had an IC50 of 2950 nM.

For the compound `c1ccc2c(-c3noc(C4CN5CCC4CC5)n3)c[nH]c2c1` (centres undefined), the IC50 is 2.69 nM.

In turn, `COc1ccccc1-c1noc(C2CN3CCC2CC3)n1` (centres undefined) gave an IC50 of 155 nM.

Consider `COc1ccc(-c2noc(C3CN4CCC3CC4)n2)cc1` (centres undefined), for which the IC50 was 1580 nM.

Compound `CN(C)CCc1nc(-c2cn(C)c3ccccc23)no1` had an IC50 of 13.8 nM. Compared with the last compound, the IC50 is about 110-fold lower.

On to `CN1CCC=C(c2nc(-c3cn(C)c4ccccc34)no2)C1`, for which the IC50 is 209 nM.

`Oc1cccc(-c2noc(C3CN4CCC3CC4)n2)c1` (centres undefined) showed an IC50 of 81.3 nM.

In the case of `Cn1cc(-c2noc(C3CC4CCC3NC4)n2)c2ccccc21` (stereo in doubt; 12s), the IC50 was 89.1 nM. This IC50 and that of the compound before are within 1.5-fold of each other.

Consider `Cn1cc(-c2noc(C3CC4CCC3NC4)n2)c2ccccc21` (stereo in doubt; 12t), for which the IC50 is 13.2 nM.

`Cn1cc(-c2noc(C3CN4CCC3C4)n2)c2ccccc21` (stereo in doubt; 12u) gave an IC50 of 7.59 nM.

On to `Cn1cc(-c2noc(C3CN4CCC3C4)n2)c2ccccc21` (stereo in doubt; 12v), for which the IC50 was 1.05 nM.

The compound `CN1CC2CCC1C(c1nc(-c3cn(C)c4ccccc34)no1)C2` (stereo in doubt; 12y) gave an IC50 of 224 nM.

Turning to `CN1CC2CCC1C(c1nc(-c3cn(C)c4ccccc34)no1)C2` (stereo in doubt; 12z), the IC50 was 85.1 nM.

Compound `Cn1cc(-c2nsc(C3CC4CCN3C4)n2)c2ccccc21` (stereo in doubt; 26) had an IC50 of 14.1 nM.

`Cn1cc(-c2nsc(C3CC4CCN3C4)n2)c2ccccc21` (stereo in doubt; 27) gave an IC50 of 20.4 nM.

Test system in the next series: not listed separately
The experiment in a line: pKa value of the compound. Format: physicochemical.
`CN1CCC=C(c2nc(-c3cn(C)c4ccccc34)no2)C1` registered a pKa of 7.2.

Test system in a further series: not listed separately
The experiment in a line: pKa value of the compound. In kind it is physicochemical.
The compound `CNCc1nc(-c2cn(C)c3ccccc23)no1` gave a pKa of 6.5.

Consider `CN(C)Cc1nc(-c2cn(C)c3ccccc23)no1`, for which the pKa was found to be 5.6.

`Cn1cc(-c2noc(CN)n2)c2ccccc21`: the pKa was 6.4.

As for `Cn1cc(-c2noc(C3=CCCNC3)n2)c2ccccc21`, the pKa was found to be 7.9.

Compound `CNCCc1nc(-c2cn(C)c3ccccc23)no1` yielded a pKa of 8.8.

With `CN(C)CCc1nc(-c2cn(C)c3ccccc23)no1`, the pKa came to 7.7.
